Reference: ChEMBL document CHEMBL1140748, “Synthesis and biological evaluation of novel 2,4-diaminoquinazoline derivatives as SMN2 promoter activators for the potential treatment of spinal muscular atrophy” (J Med Chem, 2008)
Values after ≈ are worked out from the molar mass of the structure shown.

What was measured:
Mus musculus [1] = experiment: AUC (last) in NMRI mouse brain at 2 mg/kg, iv; type: ADME, organism-based; set-up: time 0 - last, dose 2 mg/kg, route intravenous; conditions: in vivo
How it was run: (§1)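 Mice given a single iv dose of 2 mg/kg in 30% solutol. Parent compound measured in plasma and brain by LC/MS/MS. PK parameters (AUClast, predicted clearance, Vss, t1/2, MRT) were derived from the concentration–time profile and reported with SD.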

[2] = Volume of distribution at steady state in NMRI mouse plasma at 2 mg/kg, iv; type: ADME, organism-based; set-up: dose 2 mg/kg, route intravenous; conditions: read-out: Vdss; how it was run: as §1
[3] = Cmax in NMRI mouse plasma at 10 mg/kg, po; type: ADME, organism-based; set-up: dose 10 mg/kg, route oral
[4] = AUC (last) in NMRI mouse plasma at 10 mg/kg, po; type: ADME, organism-based; set-up: time 0 - last, dose 10 mg/kg, route oral
[5] = AUC (last) in NMRI mouse plasma at 2 mg/kg, iv; type: ADME, organism-based; set-up: time 0 - last, dose 2 mg/kg, route intravenous; how it was run: as §1
[6] = Mean residence time (0 to infinity) in NMRI mouse brain at 10 mg/kg, po; type: ADME, organism-based; set-up: dose 10 mg/kg, route oral
Dihydrofolate reductase = target: T1, Dihydrofolate reductase (Homo sapiens, UniProt P00374); experiment: Inhibition of human recombinant DHFR
T1 sequence (P00374 whole entry): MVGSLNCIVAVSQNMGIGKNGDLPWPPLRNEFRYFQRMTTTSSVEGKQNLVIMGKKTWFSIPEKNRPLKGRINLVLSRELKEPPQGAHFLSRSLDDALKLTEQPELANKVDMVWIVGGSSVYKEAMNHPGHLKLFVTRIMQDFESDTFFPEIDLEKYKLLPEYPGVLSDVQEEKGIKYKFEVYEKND

CYP2C19 = CYP2C19 (Homo sapiens, UniProt P33261); experiment: Inhibition of CYP2C19 at 10 uM; type: ADME
[7] = Clearance in NMRI mouse plasma at 2 mg/kg, iv; type: ADME, organism-based; set-up: dose 2 mg/kg, route intravenous; how it was run: as §1
Fibroblast [8] = experiment: Increase in SMN2 mRNA expression in human fibroblasts from spinal muscular atrophy patient; type: functional, cell-based
Mus musculus [9] = experiment: AUC (last) in NMRI mouse brain at 10 mg/kg, po; type: ADME, organism-based; set-up: time 0 - last, dose 10 mg/kg, route oral; conditions: in vivo
[10] = Activation of SMN2 promoter in mouse NSC34 cells assessed as induction of beta-lactamase activity; type: functional, cell-based; conditions: Mus musculus, NSC-34
Fibroblast [11] = experiment: Increase in number of Cajal bodies containing SMN2 protein in human fibroblasts from spinal muscular atrophy patient at 100 nM after 5 days relative to control; type: functional
[12] = Drug level in NMRI mouse plasma at 2 mg/kg, iv after 15 mins; type: ADME, organism-based; set-up: dose 2 mg/kg, route intravenous
How it was run: (§2)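 Single iv dose of 2 mg/kg in 30% solutol to mice. Plasma and brain sampled at 15 min and 2 h postdose, n = 4 mice per time point. Parent compound quantified by LC/MS/MS; brain levels given as ng/g and plasma as ng/mL.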

CYP3A4 = CYP3A4 (Homo sapiens, UniProt P08684); experiment: Inhibition of CYP3A4 at 10 uM; type: ADME
[13] = Activation of SMN2 promoter in mouse NSC34 cells assessed as induction of beta-lactamase activity relative to nonactivated cells; type: functional
[14] = Half life in NMRI mouse brain at 2 mg/kg, iv; type: ADME, organism-based; set-up: dose 2 mg/kg, route intravenous; how it was run: as §1
Mus musculus [15] = experiment: AUC (0 to infinity ) in NMRI mouse brain at 10 mg/kg, po; type: ADME, organism-based; set-up: time infinity, dose 10 mg/kg, route oral; conditions: in vivo
[16] = Cmax in NMRI mouse brain at 10 mg/kg, po; type: ADME, organism-based; set-up: dose 10 mg/kg, route oral
[17] = Solubility in water; type: physicochemical
[18] = Drug level in NMRI mouse brain at 2 mg/kg, iv after 120 mins; type: ADME, organism-based; set-up: dose 2 mg/kg, route intravenous; conditions: read-out: Drug uptake; how it was run: as §2
[19] = Mean residence time (0 to infinity) in NMRI mouse brain at 2 mg/kg, iv; type: ADME, organism-based; set-up: dose 2 mg/kg, route intravenous; how it was run: as §1
[20] = Drug level in NMRI mouse brain at 2 mg/kg, iv after 15 mins; type: ADME, organism-based; set-up: dose 2 mg/kg, route intravenous; conditions: read-out: Drug uptake; how it was run: as §2
Cytochrome P450 2D6 = Cytochrome P450 2D6 (Homo sapiens, UniProt P10635); experiment: Inhibition of human CYP2D6; type: ADME
CYP1A2 = target: T2, CYP1A2 (Homo sapiens, UniProt P05177); experiment: Inhibition of CYP1A2 at 10 uM; type: ADME
T2 sequence (P05177 whole entry): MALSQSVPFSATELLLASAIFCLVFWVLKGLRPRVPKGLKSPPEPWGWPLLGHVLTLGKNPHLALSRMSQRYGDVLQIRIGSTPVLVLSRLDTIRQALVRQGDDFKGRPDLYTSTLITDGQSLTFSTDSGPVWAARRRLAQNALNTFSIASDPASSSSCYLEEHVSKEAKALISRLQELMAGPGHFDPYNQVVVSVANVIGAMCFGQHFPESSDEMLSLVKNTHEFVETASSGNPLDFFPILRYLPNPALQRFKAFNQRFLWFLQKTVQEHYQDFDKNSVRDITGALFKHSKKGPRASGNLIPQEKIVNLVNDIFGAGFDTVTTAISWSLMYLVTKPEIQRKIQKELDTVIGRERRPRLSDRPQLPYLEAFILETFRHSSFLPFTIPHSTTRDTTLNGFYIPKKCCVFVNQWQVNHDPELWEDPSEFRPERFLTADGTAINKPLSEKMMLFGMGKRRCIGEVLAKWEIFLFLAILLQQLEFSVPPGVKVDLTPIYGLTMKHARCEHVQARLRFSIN

[21] = Increase in SMN2 mRNA expression in mouse NSC34 cells at 500 nM relative to control; type: functional
How it was run: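 NSC-34 mouse motor neuron hybrid cells were treated for 18 h with compound in DMSO at final 500 nM or 50 nM (0.5% DMSO final), with 100 nM TSA as reference. Total RNA was then isolated and reverse-transcribed, and mouse SMN mRNA was measured by TaqMan qPCR in triplicate. Values were normalized to β-actin and expressed as 2^(-ΔCT), with Student's t test.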

[22] = Half life in NMRI mouse brain at 10 mg/kg, po; type: ADME, organism-based; set-up: dose 10 mg/kg, route oral
[23] = Drug level in NMRI mouse plasma at 2 mg/kg, iv after 120 mins; type: ADME, organism-based; set-up: dose 2 mg/kg, route intravenous; how it was run: as §2
CYP2C9 = CYP2C9 (Homo sapiens, UniProt P11712); experiment: Inhibition of CYP2C9 at 10 uM; type: ADME
Fibroblast [24] = experiment: Increase in number of cells with Cajal bodies containing SMN2 protein in human fibroblasts from spinal muscular atrophy patient at 100 nM after 5 days relative to control; type: functional, cell-based
[25] = AUC (0 to infinity ) in NMRI mouse plasma at 10 mg/kg, po; type: ADME, organism-based; set-up: time infinity, dose 10 mg/kg, route oral

Sequence of CYP2C19 (P33261 whole entry): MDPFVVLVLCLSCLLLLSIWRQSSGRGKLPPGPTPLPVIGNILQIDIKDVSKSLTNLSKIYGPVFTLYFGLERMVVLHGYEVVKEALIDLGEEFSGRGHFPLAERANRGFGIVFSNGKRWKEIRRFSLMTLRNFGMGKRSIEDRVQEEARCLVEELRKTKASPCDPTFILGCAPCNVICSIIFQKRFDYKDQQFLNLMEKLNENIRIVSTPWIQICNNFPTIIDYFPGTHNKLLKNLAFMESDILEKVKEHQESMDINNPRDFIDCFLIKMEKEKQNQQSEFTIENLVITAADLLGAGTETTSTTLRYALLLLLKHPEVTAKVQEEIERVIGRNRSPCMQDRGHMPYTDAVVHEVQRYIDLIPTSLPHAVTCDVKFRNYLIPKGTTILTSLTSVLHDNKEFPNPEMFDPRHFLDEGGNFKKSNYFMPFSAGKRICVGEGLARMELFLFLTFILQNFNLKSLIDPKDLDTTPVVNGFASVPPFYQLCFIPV
Sequence of CYP2C9 (P11712 whole entry): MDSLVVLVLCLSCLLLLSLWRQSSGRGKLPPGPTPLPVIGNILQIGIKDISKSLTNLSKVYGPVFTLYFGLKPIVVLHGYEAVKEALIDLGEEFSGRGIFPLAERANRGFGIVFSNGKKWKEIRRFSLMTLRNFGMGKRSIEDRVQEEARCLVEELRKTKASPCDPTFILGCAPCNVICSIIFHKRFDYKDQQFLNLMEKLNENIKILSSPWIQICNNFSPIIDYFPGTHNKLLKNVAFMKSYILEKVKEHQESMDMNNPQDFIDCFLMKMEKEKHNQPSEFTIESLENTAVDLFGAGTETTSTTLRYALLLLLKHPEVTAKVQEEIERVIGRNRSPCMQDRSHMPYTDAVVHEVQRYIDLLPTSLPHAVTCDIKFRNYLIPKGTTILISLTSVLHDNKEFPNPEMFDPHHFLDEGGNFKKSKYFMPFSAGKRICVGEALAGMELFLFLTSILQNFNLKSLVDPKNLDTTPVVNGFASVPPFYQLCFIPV
Sequence of CYP3A4 (P08684 whole entry): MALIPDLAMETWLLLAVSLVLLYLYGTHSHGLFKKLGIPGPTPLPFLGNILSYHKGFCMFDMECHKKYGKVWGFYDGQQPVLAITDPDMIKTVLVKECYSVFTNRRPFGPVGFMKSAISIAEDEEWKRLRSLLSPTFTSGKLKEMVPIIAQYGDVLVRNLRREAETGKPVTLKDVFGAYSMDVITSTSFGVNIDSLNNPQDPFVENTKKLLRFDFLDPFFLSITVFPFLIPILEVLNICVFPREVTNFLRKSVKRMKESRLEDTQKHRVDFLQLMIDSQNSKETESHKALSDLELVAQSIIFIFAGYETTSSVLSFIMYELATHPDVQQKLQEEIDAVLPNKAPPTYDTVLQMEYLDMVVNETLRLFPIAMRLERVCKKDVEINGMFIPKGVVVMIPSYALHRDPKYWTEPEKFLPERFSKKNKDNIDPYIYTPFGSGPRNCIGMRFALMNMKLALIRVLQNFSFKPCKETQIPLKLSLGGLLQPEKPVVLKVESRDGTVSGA
Sequence of Cytochrome P450 2D6 (P10635 whole entry): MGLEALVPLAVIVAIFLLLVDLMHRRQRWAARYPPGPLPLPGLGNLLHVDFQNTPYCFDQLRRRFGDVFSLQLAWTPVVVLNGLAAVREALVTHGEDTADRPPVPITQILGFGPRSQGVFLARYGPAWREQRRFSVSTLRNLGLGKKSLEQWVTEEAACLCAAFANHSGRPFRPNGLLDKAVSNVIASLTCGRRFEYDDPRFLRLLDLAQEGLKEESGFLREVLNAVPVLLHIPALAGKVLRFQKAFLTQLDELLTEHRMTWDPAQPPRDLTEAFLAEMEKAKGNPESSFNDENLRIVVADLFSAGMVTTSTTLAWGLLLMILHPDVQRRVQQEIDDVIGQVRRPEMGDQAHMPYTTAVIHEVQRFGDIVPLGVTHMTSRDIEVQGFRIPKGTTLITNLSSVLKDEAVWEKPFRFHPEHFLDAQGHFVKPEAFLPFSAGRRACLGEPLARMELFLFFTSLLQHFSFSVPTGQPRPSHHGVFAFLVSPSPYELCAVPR

Nc1nc(N)c2c(OCC3CCN(Cc4ccccc4F)CC3)cccc2n1
AUC (Mus musculus [1]): 15724 ng·h/g | Vd [2]: 38.1 L/kg | Cmax [3]: 110 ng/mL | AUC(0-t) [4]: 2670 ng·h/mL | AUC(0-t) [5]: 2410 ng·h/mL | MRT inf [6]: 27.3 h | IC50 (Dihydrofolate reductase): > 125 µM | inhibition at 10 µM (CYP2C19): < 50% | clearance [7]: 1.4 mL/min/kg | Activity (Fibroblast [8]): Dose-dependent effect | AUC (Mus musculus [9]): 15485 ng·h/g | EC50 [10]: 0.004 µM | Fold change (Fibroblast [11]): 5.5 | concentration at 0.25 h [12]: 38 ng/mL | inhibition at 10 µM (CYP3A4): < 50% | Activity [13]: 2.4 | half-life [14]: 19 h | AUC (Mus musculus [15]): 18910 ng·h/g | Cmax [16]: 765 ng/g | solubility [17]: 41.5 mg/mL (≈ 109 mM) | concentration at 2 h [18]: 1130 ng/g | MRT inf [19]: 22.8 h | concentration at 0.25 h [20]: 1420 ng/g | IC50 (Cytochrome P450 2D6): 9.38 µM | inhibition at 10 µM (CYP1A2): < 50% | Fold change [21]: 2 | half-life [22]: 18.8 h | concentration at 2 h [23]: 21 ng/mL | inhibition at 10 µM (CYP2C9): < 50% | Activity (Fibroblast [24]): Dose-dependent effect | AUC(0-inf) [25]: 10900 ng·h/mL
